High-throughput results: PubChem BioAssay, Sanford-Burnham Center for Chemical Genomics
Hits are enriched below; roughly 2.3% of the tested compounds scored in any of these assays.
LMPTP block: LMPTP phosphatase inhibitors, primary screen, biochemical, fluorescence intensity, uHTS; recombinant LMPTP-A, OMFP fluorogenic substrate; inhibition, % at 20 µM; 360,000 tested, 0.22% active; AID 651560, 2012;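 active = compounds that cut the enzyme signal by at least half of the control window in the single-dose screen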;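 also: plate controls were DMSO wells with enzyme plus substrate for no effect and substrate without enzyme for full effect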
Target sequence (P24666 whole entry, looked up): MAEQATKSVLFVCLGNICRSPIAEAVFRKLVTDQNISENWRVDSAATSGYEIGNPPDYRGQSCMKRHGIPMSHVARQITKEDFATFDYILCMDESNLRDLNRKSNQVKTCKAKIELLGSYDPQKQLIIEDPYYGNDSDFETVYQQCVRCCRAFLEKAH
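material = LMPTP-A | quantity = 0.625 nM enzyme | reagent = OMFP substrate, 400 µM final | buffer or medium = Bis-Tris pH 6.0, DTT, detergent | detection = endpoint fluorescence intensity from OMFP dephosphorylation | dosing = single 20 µM dose | read-out basis = % inhibition relative to no-enzyme and uninhibited control wells | control set = no-enzyme and uninhibited controls | timing = 50 min at room temperature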
SUMO1-SIM PPI: modulators of SUMO1 protein-protein interactions, primary screen, biochemical, uHTS. SUMO1 binding to a labelled peptide, TR-FRET, 1 h. inhibition, % at 20 µM. 360,000 tested, 0.33% active. AID 602429, 2012; in the data active = inhibition above about 37%
Rpn11 block: Rpn11 (PSMD14) deubiquitinase inhibitors, primary screen, biochemical, fluorescence polarization, uHTS | human 26S proteasome, Ub4-pepOG fluorescence polarization; 20S core pre-blocked with epoxomicin | inhibition, % at 20 µM | 360,000 tested, 0.59% active | AID 588493, 2011;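 active = inhibition at 20 µM, scaled to each plate's controls, above about 33%, limit read from the data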
Target sequence (O00487 whole entry, looked up): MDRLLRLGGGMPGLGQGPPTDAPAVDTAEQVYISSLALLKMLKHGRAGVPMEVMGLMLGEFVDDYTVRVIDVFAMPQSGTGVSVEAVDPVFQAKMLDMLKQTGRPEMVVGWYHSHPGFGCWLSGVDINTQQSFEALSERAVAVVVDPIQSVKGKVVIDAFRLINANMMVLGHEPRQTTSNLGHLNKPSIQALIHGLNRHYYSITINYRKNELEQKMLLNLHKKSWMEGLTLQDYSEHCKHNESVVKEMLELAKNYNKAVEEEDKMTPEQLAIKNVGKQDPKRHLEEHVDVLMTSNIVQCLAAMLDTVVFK
STEP inh: STEP phosphatase inhibitors, primary screen, biochemical, fluorescence intensity, uHTS. Tyrosine-protein phosphatase non-receptor type 5 (Homo sapiens), P54829. recombinant STEP, OMFP fluorogenic substrate. inhibition, % at 20 µM. 360,000 tested, 0.25% active. AID 588621, 2011;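 active = inhibition at 20 µM, scaled per plate between control wells, above about 37%, limit read from the data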;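 also: 0% = DMSO with enzyme and substrate and 100% = substrate only without enzyme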
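medium = Bis-Tris buffer pH 6.0, 2.5 mM DTT, 0.005% Tween 20 | test system = STEP (striatal-enriched tyrosine phosphatase) enzyme, cell-free | measure = normalized % inhibition | compound dosing = 20 µM, 1% DMSO | also added = 25 µM OMFP | schedule = reaction 20 min, ambient temperature | measured by = fluorescence read at 480 nm ex / 540 nm em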
Scp-1 inhibitor: Scp-1 phosphatase inhibitors, primary screen, biochemical, colorimetric, uHTS | 340,000 tested, 0.88% active | inhibition, % at 20 µM | Recombinant Scp1, phosphopeptide, malachite green phosphate absorbance;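 active = inhibition above about 50% at 20 µM, limit read from the data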;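 also: plate controls were DMSO wells with enzyme for no effect and wells lacking enzyme for full effect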
Target sequence (Q9GZU7 76-261 limits assumed): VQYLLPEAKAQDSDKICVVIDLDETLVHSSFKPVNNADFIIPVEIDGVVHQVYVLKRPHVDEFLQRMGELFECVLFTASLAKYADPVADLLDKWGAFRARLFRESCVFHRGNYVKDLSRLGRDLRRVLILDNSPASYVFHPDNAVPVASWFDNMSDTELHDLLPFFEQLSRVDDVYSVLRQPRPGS
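System: truncated SCP-1 phosphatase (76-261aa); medium: Tris acetate buffer pH 5.5 with MgCl2 and Tween-20; incubation: 45 min room-temperature reaction, 5 min colour, 30 min stabiliser; compound: single 20 µM dose, 1% DMSO; reagent: Phosphorylated 17-residue peptide substrate; read-out: % inhibition at 20 µM; technique: colorimetric free-phosphate detection, absorbance 630 nm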
DNMT1 block: human DNMT1 methyltransferase inhibitors, primary screen, biochemical, molecular beacon, fluorescence, HinP1I cleavage, uHTS; DNA (cytosine-5)-methyltransferase 1 (Homo sapiens), P26358; inhibition (reported as % activation of signal), % at 10 µM; 360,000 tested, 0.83% active; in the data active = inhibition above about 50%
Beacon interf DR: spectral interference with molecular beacon fluorescence, dose response, artefact control for DNMT1 inhibitor project, biochemical, fluorescent molecular beacon. shares compounds with DNMT1 block. spectral interference counter-screen. IC50, µM. 200 tested, under 10 active. AID 602382, 2012; call rule not given here
DNMT1 inh conf: DNMT1 methyltransferase inhibitor retest, confirmation, biochemical, molecular beacon, fluorescence, single concentration; shares compounds with DNMT1 block; DNMT1 molecular beacon HinP1I cleavage; inhibition, % at 10 µM; 2,300 tested, 8% active; AID 602385, 2012;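 active = average inhibition of at least 30% in the single-concentration confirmation test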
Beacon interf: beacon fluorescence artifact counter-screen. activation (fluorescence interference), % at 10 µM. AID 602387. DNMT1 molecular beacon spectral interference counterscreen, fluorescence 485/520. shares compounds with DNMT1 block. 2,300 tested, 1% active;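 active = activation of at least 30% at 10 µM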;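 also: DNMT1 catalytic domain with a HinP1I cleavage step and a FAM/dabcyl DNA beacon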
* marks the source's active call; other numbers are inactive results; nt = not tested or not shown.

SMILES	LMPTP block	SUMO1-SIM PPI	Rpn11 block	STEP inh	Scp-1 inhibitor	DNMT1 block	DNMT1 inh conf	Beacon interf	others
Cc1c(C(=O)N/N=C/c2cccc(O)c2)nnn1-c1nonc1N	0	-12	-1	7	-2	0	nt	nt
O=C(O)CC/C(=N/NC(=O)c1ccc(-c2ccccc2)cc1)c1ccccc1	-2	3	-9	-2	-5	0	nt	nt
CCCCN(C(=O)C1CC(=O)N(c2ccc(CC)cc2)C1)c1c(N)n(CCC)c(=O)[nH]c1=O (stereo unspecified)	1	2	-3	3	-2	0	nt	nt
CCN(C(=O)c1cc2c(=O)[nH]c3ccc(C)cc3c2s1)c1ccccc1F	-2	18	8	3	3	63*	-1	-2
O=C(Nc1ccccc1Cl)c1ccc(S(=O)(=O)NCC2CCCO2)cc1 (stereo unspecified)	0	-1	4	-1	-3	-2	nt	nt
O=C(Nc1cccc(OC(F)(F)F)c1)c1ccc(-c2cccnc2)c2ccoc12	3	-14	-6	0	nt	69*	8	2
COc1ccc(OC)c(CN2CCN(CC(=O)Nc3ccccc3C(=O)NC3CC3)CC2)c1	-1	-1	0	-3	-13	6	nt	nt
N=c1c(C(=O)NC2CCCC2)cc2c(=O)n3ccccc3nc2n1Cc1ccccc1	3	-48	-9	0	12	-2	nt	nt
COc1ccc2cc3c(N)nn(C(=O)Cc4ccc(Cl)cc4)c3nc2c1	1	3	9	1	-3	69*	0	1
O=C(O)c1c2c(nc3ccccc13)/C(=C/c1ccc(OC(F)F)cc1)CCC2	-1	-2	6	1	1	-2	nt	nt
COc1cc(CNCc2ccccc2)c(Br)cc1OC1CCCC1	-1	2	2	-1	-3	-3	nt	nt
O=C(COC(=O)CNS(=O)(=O)/C=C/c1ccccc1)Nc1cc(S(=O)(=O)N2CCCCC2)ccc1Cl	2	4	9	-4	-8	0	nt	nt
CC(=O)NC(c1cccc(F)c1)c1nc(-c2cc(F)cc(Cl)c2)cs1 (stereo unspecified)	30	-1	13	0	nt	59*	5	7
Cc1ccc(-c2cc(C(F)(F)F)n3ncc(C(=O)NCc4ccco4)c3n2)cc1	0	-4	-2	0	-10	24	nt	nt
Cc1ncc([N+](=O)[O-])n1CC(=O)N/N=C/c1ccccc1F	-1	-9	-6	-2	-1	-2	nt	nt
Nc1ccccc1Nc1cc(-c2ccccc2)nn1-c1ccccc1	3	-3	0	0	1	-20	nt	nt
Cc1cccc(/C=N\N=C\c2cccc(C)c2)c1	0	-14	-1	1	-12	5	nt	nt
COC(=O)C1=C(O)/C(=C\c2ccc(CNC(=O)C(=O)Nc3ccc(C)cc3)o2)N=C1C	16	20	1	5	-7	96*	4	4
Cn1cc(S(=O)(=O)Nc2ccc(F)c(Cl)c2)c(=O)n(C)c1=O	-3	5	2	0	-4	1	nt	nt
N#Cc1c(SCC(=O)Nc2nccs2)nc2c(c1-c1ccco1)CCCC2	1	8	8	7	-2	60*	5	0
CN(C)S(=O)(=O)N(CC(=O)N(Cc1ccccc1)Cc1ccccc1)c1ccccc1	13	1	-21	7	39	56*	3	4
CN(C)C(=O)COC(=O)c1ccccc1NC(=O)c1ccco1	2	-8	0	-2	-6	-2	nt	nt
OC(CN1CCOCC1)c1ccc(F)cc1 (stereo unspecified)	-1	0	-1	-2	-1	77*	3	2
Cc1ccc(S(=O)(=O)NCCc2cn3nc(C)c(C)nc3n2)cc1C	-2	-17	5	1	-2	-2	nt	nt
CC(C)N1CCc2c(sc(NC(=O)c3ccc4ccccc4c3)c2C(N)=O)C1	3	-34	nt	2	-4	-8	nt	nt
SMILES	LMPTP block	SUMO1-SIM PPI	Rpn11 block	STEP inh	Scp-1 inhibitor	DNMT1 block	DNMT1 inh conf	Beacon interf	others
S=c1[nH]nc(-c2ccncc2)n1/N=C/c1cn(-c2ccccc2)nc1-c1ccc(Cl)cc1	2	0	-3	2	12	75*	1	6
C/C(=N\OCC(=O)OC(C)C(=O)Nc1ccc(C)c(S(=O)(=O)N2CCOCC2)c1)c1ccc2c(c1)OCO2 (stereo unspecified)	2	0	-3	0	1	-14	nt	nt
Cc1nc(NCc2cccnc2)c2c3c(sc2n1)CCCC3	4	4	-7	27	-6	51*	1	-5
COc1cc(/C=N/NC(=O)c2nnn(-c3nonc3N)c2C)ccc1OCc1ccc(Cl)cc1	20	4	1	8	nt	58*	-1	-1
CCN(CC)c1ccc2cc(-c3nnc(-c4ccccc4)o3)c(=O)oc2c1	-2	-15	1	-109	-14	102*	88*	134*
Clc1ccc2c(N/N=C/c3cccc(Br)c3)ccnc2c1	3	1	9	6	-17	80*	4	3
N#Cc1nnn(-c2ccc(Cl)cc2)c1N	-1	-6	-2	0	-3	90*	0	1
COc1ccc(CCNC(=O)Cn2nnc(C(=O)Nc3cc(C)ccc3C)c2N)cc1OC	0	0	-3	1	-8	-1	nt	nt
O=C(N/N=C/c1ccc([N+](=O)[O-])o1)c1cc(-c2ccc(-c3ccccc3)cc2)nc2ccccc12	2	2	5	-1	33	79*	0	2
Cc1ccc2nc(Nc3ccc4[nH]c(=O)[nH]c4c3)c(-n3nc(C)cc3C)nc2c1	4	-4	0	1	-1	51*	3	2
Cc1ccc(OCc2nn3c(-c4ccco4)nnc3s2)cc1	0	1	-4	4	-2	3	nt	nt
